Measured values from ChEMBL document CHEMBL2311498, “Sulfonylureas have antifungal activity and are potent inhibitors of Candida albicans acetohydroxyacid synthase” (J Med Chem, 2013).
Converted amounts (≈) assume the structure as drawn. The source made the active and inactive calls. The calls are words filed in the database; no cut-off is given here.

What was measured:
Candida albicans [1] = test: Antifungal activity against Candida albicans after 24 hrs by broth microdilution assay; assay type: functional
Outline: (§1)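 Broth microdilution in YNB supplemented with 0.5% glucose and 100 mM ammonium sulfate, with compounds serially diluted from DMSO solutions. Inoculum came from single colonies of 48 h plates suspended in water, adjusted by 530 nm turbidity to 1 × 10^6 to 5 × 10^6 CFU/mL, then diluted to about 10^4 CFU/mL. Incubated at 35 °C with visual readings at 24, 48 and 72 h. MIC50/90 is the concentration giving 50%/90% growth inhibition; MIC50 is the mean of three measurements.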

Candida albicans [2] = test: Antifungal activity against Candida albicans after 72 hrs by disk diffusion method; assay type: functional
Outline: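 Screened by disk diffusion: 10 μL of compound in DMSO applied to a disk on plates inoculated with yeast. Plates were incubated at 35 °C, and inhibition-zone diameters were measured at 24, 48 and 72 h against a DMSO control disk.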

[3] = Inhibition of Candida albicans acetohydroxyacid synthase catalytic domain expressed in Escherichia coli by colorimetric method
Outline: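 Catalytic subunit, His6-tagged, expressed in E. coli Rosetta and purified on Ni affinity resin with FAD present. Single-point colorimetric assay in 250 mM potassium phosphate pH 6.4 with 50 mM pyruvate, 10 mM MgCl2, 1 mM ThDP and 10 μM FAD, 30 °C for 30 min. Acid decarboxylation to acetoin, creatine/α-naphthol colour read at A525. Duplicates at 10–12 inhibitor levels, Ki from nonlinear fit, tight-binding equation where needed.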

Candida albicans [4] = test: Antifungal activity against Candida albicans after 72 hrs by broth microdilution method; assay type: functional
Saccharomyces cerevisiae = test: Antifungal activity against Saccharomyces cerevisiae after 72 hrs by broth microdilution assay; assay type: functional; outline: as §1
[5] = Toxicity in po dosed rat; assay type: organism-based; settings: in vivo
[6] = Toxicity in id dosed rabbit; assay type: organism-based, Oryctolagus cuniculus; settings: in vivo

SMILES | Ki ([3]; read-out: Ki) [nM] | MIC50 (Candida albicans [4]) | MIC90 (Candida albicans [4]) [µM] | other results
OC(Cn1cncn1)(Cn1cncn1)c1ccc(F)cc1F [FLUCONAZOLE] |  |  |  | MIC50 (Candida albicans [1]): 0.93 µg/mL (≈ 3.04 µM)
CCOC(=O)c1ccccc1S(=O)(=O)NC(=O)Nc1nc(I)cc(OC)n1 | 3.8 | 0.6 µM (≈ 0.304 µg/mL) | 1.56 (≈ 0.79 µg/mL) | diameter of the inhibition zone (DIZ) (Candida albicans [2]): 35 mm
CCOC(=O)c1cnn(C)c1S(=O)(=O)NC(=O)Nc1nc(OC)cc(OC)n1 [PYRAZOSULFURON ETHYL] | 66 | 62 µM (≈ 25.7 µg/mL) |  | MIC50 (Saccharomyces cerevisiae): 41.7 µM (≈ 17.3 µg/mL)
COc1cc(Cl)nc(NC(=O)NS(=O)(=O)c2ccccc2C(=O)OCCO[Si](C)(C)C(C)(C)C)n1 |  | > 25 µM | > 25 | Ki [3]: Not Active
COc1cc(Br)nc(NC(=O)NS(=O)(=O)c2ccccc2C(=O)OCCO[Si](C)(C)C(C)(C)C)n1 | 49.8 | > 25 µM | > 25 | 
COc1cc(Cl)nc(NC(=O)NS(=O)(=O)c2ccccc2C(=O)OCCCl)n1 | 62 | 15 µM (≈ 6.74 µg/mL) | > 25 | 
COc1cc(Br)nc(NC(=O)NS(=O)(=O)c2ccccc2C(=O)OCCI)n1 | 270 | > 25 µM | > 25 | 
COc1cc(Cl)nc(NC(=O)NS(=O)(=O)c2ccccc2C(=O)OCCBr)n1 | 257 | > 25 µM | > 25 | 
COc1cc(Br)nc(NC(=O)NS(=O)(=O)c2ccccc2C(=O)OCCCl)n1 |  | 15 µM (≈ 7.41 µg/mL) | > 25 | 
COc1cc(I)nc(NC(=O)NS(=O)(=O)c2ccccc2C(=O)OCCBr)n1 | 26 | 12 µM (≈ 7.02 µg/mL) | > 25 | 
COC(=O)c1ccccc1CS(=O)(=O)NC(=O)Nc1nc(OC)cc(OC)n1 [BENSULFURON METHYL] | 31 | 62 µM (≈ 25.4 µg/mL) |  | MIC50 (Saccharomyces cerevisiae): 20.8 µM (≈ 8.54 µg/mL)
COc1cc(I)nc(NC(=O)NS(=O)(=O)c2ccccc2C(=O)OCCO[Si](C)(C)C(C)(C)C)n1 | 13 | > 25 µM | > 25 | 
COC(=O)c1ccccc1S(=O)(=O)NC(=O)Nc1nc(Br)cc(OC)n1 | 3.8 | 1 µM (≈ 0.445 µg/mL) | 6.25 (≈ 2.78 µg/mL) | 
COc1cc(Cl)nc(NC(=O)NS(=O)(=O)c2ccccc2C(=O)OCCO)n1 | 65 | > 25 µM | > 25 | 
COc1nc(C)nc(NC(=O)NS(=O)(=O)c2ccccc2Cl)n1 [CHLORSULFURON] | 434 | 156 µM (≈ 55.8 µg/mL) |  | MIC50 (Saccharomyces cerevisiae): 117 µM (≈ 41.9 µg/mL)
COC(=O)c1ccccc1S(=O)(=O)NC(=O)Nc1nc(I)cc(OC)n1 | 3.9 | 1 µM (≈ 0.492 µg/mL) | 3.13 (≈ 1.54 µg/mL) | 
CCOC(=O)c1ccccc1S(=O)(=O)NC(=O)Nc1nc(Br)cc(OC)n1 | 4.1 | 0.7 µM (≈ 0.321 µg/mL) | 1.56 (≈ 0.716 µg/mL) | 
COc1cc(Cl)nc(NC(=O)NS(=O)(=O)c2ccccc2C(=O)OCCI)n1 | 1200 | > 25 µM | > 25 | 
COC(=O)c1ccccc1S(=O)(=O)NC(=O)Nc1nc(C)cc(C)n1 [SULFOMETURON METHYL] | 634 | inactive |  | MIC50 (Saccharomyces cerevisiae): 19.5 µM (≈ 7.11 µg/mL)
COc1cc(Br)nc(NC(=O)NS(=O)(=O)c2ccccc2C(=O)OCCO)n1 | 27 | > 25 µM | > 25 | 
COc1cc(Br)nc(NC(=O)NS(=O)(=O)c2ccccc2C(=O)OCCBr)n1 | 65 | > 25 µM | > 25 | 
CCOc1ccccc1OS(=O)(=O)NC(=O)Nc1nc(OC)cc(OC)n1 [ETHOXYSULFURON] | 20 | 2 µM (≈ 0.797 µg/mL) |  | MIC50 (Saccharomyces cerevisiae): 13 µM (≈ 5.18 µg/mL); diameter of the inhibition zone (DIZ) (Candida albicans [2]): 30 mm
COc1cc(I)nc(NC(=O)NS(=O)(=O)c2ccccc2C(=O)OCCCl)n1 | 13.3 | 4 µM (≈ 2.16 µg/mL) | 12.7 (≈ 6.87 µg/mL) | 
COc1cc(I)nc(NC(=O)NS(=O)(=O)c2ccccc2C(=O)OCCO)n1 | 15 | > 25 µM | > 25 | 
COC(=O)c1ccccc1S(=O)(=O)NC(=O)Nc1nc(Cl)cc(OC)n1 | 7.1 | 3 µM (≈ 1.2 µg/mL) | 6.25 (≈ 2.51 µg/mL) | 
COC(=O)c1ccccc1S(=O)(=O)NC(=O)N(C)c1nc(C)nc(OC)n1 [TRIBENURON METHYL] | 1640 | inactive |  | MIC50 (Saccharomyces cerevisiae): inactive
CCOC(=O)c1ccccc1S(=O)(=O)NC(=O)Nc1nc(Cl)cc(OC)n1 [CHLORIMURON ETHYL] | 7 | 2 µM (≈ 0.83 µg/mL) |  | LD50 [5]: > 4000 mg/kg; MIC50 (Saccharomyces cerevisiae): 19.5 µM (≈ 8.09 µg/mL); LD50 [6]: > 2000 mg/kg; diameter of the inhibition zone (DIZ) (Candida albicans [2]): 25 mm
CCOc1nc(NC)nc(NC(=O)NS(=O)(=O)c2ccccc2C(=O)OC)n1 [ETHAMETSULFURON METHYL] | 656 | inactive |  | MIC50 (Saccharomyces cerevisiae): inactive
COc1cc(I)nc(NC(=O)NS(=O)(=O)c2ccccc2C(=O)OCCI)n1 | 93 | 12 µM (≈ 7.59 µg/mL) | 25 (≈ 15.8 µg/mL) | 
